According to ChEMBL document CHEMBL4689842, “EUbOPEN Chemogenomics Library wave 1” (2021):
“And” between values parts separate entries of the source, which are not always exact repeats. Equal values may be shown once.

System: U2OS
Assay: Multiplex assay against U2OS
Format: toxicity, cell-based
Details: human
Summary of the method: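 Phenotypes for tubulin, mitochondrial mass and membrane permeability are expressed as per cents of healthy-nucleus cells. Cells were stained live at seeding with Hoechst33342, BioTracker Green Microtubule Cytoskeleton Dye, MitoTracker Red and Annexin V Alexa Fluor 680, then imaged after compound addition on a CQ1 microscope at 37°C and 5% CO2. Machine-learning gating in CellPathfinder separated Hoechst high-intensity objects from normal cells, divided normal cells by nuclear state (healthy, pyknosed, fragmented) and divided pyknosed cells into mitotic or apoptotic.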

[1] = 12 h, 1 µM, compound concentration 1 uM, replicate 1
[2] = 12 h, 1 µM, compound concentration 1 uM, replicate 2
[3] = 12 h, 10 µM, compound concentration 10 uM, replicate 1
[4] = 12 h, 10 µM, compound concentration 10 uM, replicate 2
[5] = 24 h, 1 µM, compound concentration 1 uM, replicate 1
[6] = 24 h, 1 µM, compound concentration 1 uM, replicate 2
[7] = 24 h, 10 µM, compound concentration 10 uM, replicate 1
[8] = 24 h, 10 µM, compound concentration 10 uM, replicate 2
[9] = 48 h, 1 µM, compound concentration 1 uM, replicate 1
[10] = 48 h, 1 µM, compound concentration 1 uM, replicate 2
[11] = 48 h, 10 µM, compound concentration 10 uM, replicate 1
[12] = 48 h, 10 µM, compound concentration 10 uM, replicate 2

CN1CCCC(n2nc(Cc3ccc(Cl)cc3)c3ccccc3c2=O)CC1.Cl (configuration not stated) [AZELASTINE HYDROCHLORIDE]
Population Apoptotic (%) [1]: 42%
Population Fragmented Nuclei (%) [1]: 12%
Population Healthy Nuclei (%) [1]: 71%
Population Hoechst High Intensity Objects (%) [1]: 8%
Population Membrane Permeable-Phenotype (%) [1]: 11%
Population Mitochondria Different-Phenotype (%) [1]: 64%
Population Mitotic Cells (%) [1]: 57%
Population Normal (%) [1]: 91%
Population Pyknosed Nuclei (%) [1]: 16%
Population Tubulin-Different-Phenotype (%) [1]: 70%
Total Cell Count [1]: 95
Population Apoptotic (%) [2]: 25%
Population Fragmented Nuclei (%) [2]: 6%
Population Healthy Nuclei (%) [2]: 84%
Population Hoechst High Intensity Objects (%) [2]: 11%
Population Membrane Permeable-Phenotype (%) [2]: 7%
Population Mitochondria Different-Phenotype (%) [2]: 57%
Population Mitotic Cells (%) [2]: 75%
Population Normal (%) [2]: 88%
Population Pyknosed Nuclei (%) [2]: 8%
Population Tubulin-Different-Phenotype (%) [2]: 68%
Total Cell Count [2]: 51
Population Apoptotic (%) [3]: 63%
Population Fragmented Nuclei (%) [3]: 18%
Population Healthy Nuclei (%) [3]: 52%
Population Hoechst High Intensity Objects (%) [3]: 12%
Population Membrane Permeable-Phenotype (%) [3]: 77%
Population Mitochondria Different-Phenotype (%) [3]: 97%
Population Mitotic Cells (%) [3]: 36%
Population Normal (%) [3]: 87%
Population Pyknosed Nuclei (%) [3]: 28%
Population Tubulin-Different-Phenotype (%) [3]: 97%
Total Cell Count [3]: 87
Population Apoptotic (%) [4]: 57%
Population Fragmented Nuclei (%) [4]: 14%
Population Healthy Nuclei (%) [4]: 70%
Population Hoechst High Intensity Objects (%) [4]: 4%
Population Membrane Permeable-Phenotype (%) [4]: 84%
Population Mitochondria Different-Phenotype (%) [4]: 98%
Population Mitotic Cells (%) [4]: 42%
Population Normal (%) [4]: 95%
Population Pyknosed Nuclei (%) [4]: 15%
Population Tubulin-Different-Phenotype (%) [4]: 100%
Total Cell Count [4]: 96
Population Apoptotic (%) [5]: 33%
Population Fragmented Nuclei (%) [5]: 16%
Population Healthy Nuclei (%) [5]: 65%
Population Hoechst High Intensity Objects (%) [5]: 5%
Population Membrane Permeable-Phenotype (%) [5]: 5%
Population Mitochondria Different-Phenotype (%) [5]: 70%
Population Mitotic Cells (%) [5]: 66%
Population Normal (%) [5]: 94%
Population Pyknosed Nuclei (%) [5]: 17%
Population Tubulin-Different-Phenotype (%) [5]: 68%
Total Cell Count [5]: 108
Population Apoptotic (%) [6]: 50%
Population Fragmented Nuclei (%) [6]: 7%
Population Healthy Nuclei (%) [6]: 76%
Population Hoechst High Intensity Objects (%) [6]: 8%
Population Membrane Permeable-Phenotype (%) [6]: 10%
Population Mitochondria Different-Phenotype (%) [6]: 57%
Population Mitotic Cells (%) [6]: 50%
Population Normal (%) [6]: 91%
Population Pyknosed Nuclei (%) [6]: 15%
Population Tubulin-Different-Phenotype (%) [6]: 50%
Total Cell Count [6]: 57
Population Apoptotic (%) [7]: 90%
Population Fragmented Nuclei (%) [7]: 29%
Population Healthy Nuclei (%) [7]: 46%
Population Hoechst High Intensity Objects (%) [7]: 10%
Population Membrane Permeable-Phenotype (%) [7]: 95%
Population Mitochondria Different-Phenotype (%) [7]: 97%
Population Mitotic Cells (%) [7]: 9%
Population Normal (%) [7]: 89%
Population Pyknosed Nuclei (%) [7]: 24%
Population Tubulin-Different-Phenotype (%) [7]: 100%
Total Cell Count [7]: 99
Population Apoptotic (%) [8]: 95%
Population Fragmented Nuclei (%) [8]: 16%
Population Healthy Nuclei (%) [8]: 58%
Population Hoechst High Intensity Objects (%) [8]: 4%
Population Membrane Permeable-Phenotype (%) [8]: 98%
Population Mitochondria Different-Phenotype (%) [8]: 100%
Population Mitotic Cells (%) [8]: 4%
Population Normal (%) [8]: 95%
Population Pyknosed Nuclei (%) [8]: 25%
Total Cell Count [8]: 96
Population Apoptotic (%) [9]: 54%
Population Fragmented Nuclei (%) [9]: 15%
Population Healthy Nuclei (%) [9]: 67%
Population Hoechst High Intensity Objects (%) [9]: 6%
Population Membrane Permeable-Phenotype (%) [9]: 5%
Population Mitochondria Different-Phenotype (%) [9]: 37%
Population Mitotic Cells (%) [9]: 45%
Population Normal (%) [9]: 93%
Population Pyknosed Nuclei (%) [9]: 16%
Population Tubulin-Different-Phenotype (%) [9]: 53%
Total Cell Count [9]: 143
Population Apoptotic (%) [10]: 50%
Population Fragmented Nuclei (%) [10]: 11%
Population Healthy Nuclei (%) [10]: 74%
Population Hoechst High Intensity Objects (%) [10]: 7%
Population Membrane Permeable-Phenotype (%) [10]: 16%
Population Mitochondria Different-Phenotype (%) [10]: 41%
Population Mitotic Cells (%) [10]: 50%
Population Normal (%) [10]: 92%
Population Pyknosed Nuclei (%) [10]: 14%
Population Tubulin-Different-Phenotype (%) [10]: 47%
Total Cell Count [10]: 77
Population Apoptotic (%) [11]: 87%
Population Fragmented Nuclei (%) [11]: 23%
Population Healthy Nuclei (%) [11]: 39%
Population Hoechst High Intensity Objects (%) [11]: 11%
Population Membrane Permeable-Phenotype (%) [11]: 93%
Population Mitochondria Different-Phenotype (%) [11]: 100%
Population Mitotic Cells (%) [11]: 12%
Population Normal (%) [11]: 88%
Population Pyknosed Nuclei (%) [11]: 36%
Total Cell Count [11]: 95
Population Apoptotic (%) [12]: 93%
Population Fragmented Nuclei (%) [12]: 22%
Population Healthy Nuclei (%) [12]: 48%
Population Hoechst High Intensity Objects (%) [12]: 5%
Population Membrane Permeable-Phenotype (%) [12]: 98%
Population Mitochondria Different-Phenotype (%) [12]: 98%
Population Mitotic Cells (%) [12]: 6%
Population Normal (%) [12]: 94%
Population Pyknosed Nuclei (%) [12]: 29%
Population Tubulin-Different-Phenotype (%) [12]: 100%
Total Cell Count [12]: 119

CNCc1ccccc1-c1csc([C@H](C)Nc2nc(C)nc3cc(OC)c(OC)cc23)c1 [BAY-294]
Population Apoptotic (%) [3]: 76% and 59%
Population Hoechst High Intensity Objects (%) [3]: 7% and 6% and 3%
Population Membrane Permeable-Phenotype (%) [3]: 100% and 75% and 50%
Population Mitochondria Different-Phenotype (%) [3]: 100% and 90% and 41%
Population Mitotic Cells (%) [3]: 23% and 40%
Population Normal (%) [3]: 92% and 93% and 96%
Population Tubulin-Different-Phenotype (%) [3]: 100% and 97%
Population Apoptotic (%) [4]: 54% and 57% and 68%
Population Healthy Nuclei (%) [4]: 38% and 23% and 66%
Population Membrane Permeable-Phenotype (%) [4]: 88% and 86% and 54%
Population Mitochondria Different-Phenotype (%) [4]: 96% and 93% and 66%
Population Mitotic Cells (%) [4]: 45% and 42% and 31%
Population Normal (%) [4]: 88% and 44%
Population Apoptotic (%) [7]: 90% and 93% and 54%
Population Membrane Permeable-Phenotype (%) [7]: 100% and 54%
Population Mitochondria Different-Phenotype (%) [7]: 100% and 75%
Population Normal (%) [7]: 94% and 86% and 96%
Population Pyknosed Nuclei (%) [7]: 57% and 70%
Population Tubulin-Different-Phenotype (%) [7]: 100%
Population Apoptotic (%) [8]: 92% and 52% and 78%
Population Fragmented Nuclei (%) [8]: 30% and 52%
Population Membrane Permeable-Phenotype (%) [8]: 66% and 85%
Population Mitochondria Different-Phenotype (%) [8]: 76% and 92%
Population Normal (%) [8]: 82% and 92% and 45%
Population Pyknosed Nuclei (%) [8]: 55% and 31% and 27%
Population Tubulin-Different-Phenotype (%) [8]: 98% and 85%
Population Apoptotic (%) [11]: 98%
Population Fragmented Nuclei (%) [11]: 36%
Population Healthy Nuclei (%) [11]: 1%
Population Hoechst High Intensity Objects (%) [11]: 13%
Population Membrane Permeable-Phenotype (%) [11]: 100%
Population Mitochondria Different-Phenotype (%) [11]: 100%
Population Mitotic Cells (%) [11]: 1%
Population Normal (%) [11]: 86%
Population Pyknosed Nuclei (%) [11]: 62%
Population Tubulin-Different-Phenotype (%) [11]: 100%
Population Apoptotic (%) [12]: 70%
Population Fragmented Nuclei (%) [12]: 44%
Population Healthy Nuclei (%) [12]: 18%
Population Hoechst High Intensity Objects (%) [12]: 61%
Population Mitotic Cells (%) [12]: 30%
Population Normal (%) [12]: 38%
Population Pyknosed Nuclei (%) [12]: 37%

CN(C)c1ncnc(-c2ccc3nc(Nc4cc(CN5CCN(C(=O)CC(F)(F)F)CC5)ccn4)[nH]c3c2)c1Cl [BAY-440]
Population Apoptotic (%) [3]: 23%
Population Fragmented Nuclei (%) [3]: 5%
Population Healthy Nuclei (%) [3]: 88% and 91%
Population Hoechst High Intensity Objects (%) [3]: 3% and 1%
Population Mitochondria Different-Phenotype (%) [3]: 32% and 17%
Population Mitotic Cells (%) [3]: 76%
Population Normal (%) [3]: 96% and 98%
Population Pyknosed Nuclei (%) [3]: 6% and 3%
Total Cell Count [3]: 204 and 178
Population Fragmented Nuclei (%) [4]: 10% and 7%
Population Healthy Nuclei (%) [4]: 83% and 90%
Population Hoechst High Intensity Objects (%) [4]: 8%
Population Mitochondria Different-Phenotype (%) [4]: 38% and 19%
Population Mitotic Cells (%) [4]: 66% and 100%
Population Normal (%) [4]: 91%
Population Pyknosed Nuclei (%) [4]: 1%
Total Cell Count [4]: 103 and 116
Population Apoptotic (%) [7]: 37% and 26%
Population Fragmented Nuclei (%) [7]: 7% and 2%
Population Healthy Nuclei (%) [7]: 81% and 89%
Population Hoechst High Intensity Objects (%) [7]: 3% and 2%
Population Mitotic Cells (%) [7]: 62% and 73%
Population Normal (%) [7]: 96% and 97%
Population Pyknosed Nuclei (%) [7]: 8%
Total Cell Count [7]: 221 and 230
Population Fragmented Nuclei (%) [8]: 8% and 3%
Population Healthy Nuclei (%) [8]: 79% and 95%
Population Hoechst High Intensity Objects (%) [8]: 6% and 8%
Population Mitochondria Different-Phenotype (%) [8]: 50% and 33%
Population Mitotic Cells (%) [8]: 50% and 100%
Population Normal (%) [8]: 93% and 91%
Population Pyknosed Nuclei (%) [8]: 11% and 1%
Total Cell Count [8]: 108 and 135

COc1ccc(Oc2cc(NCCC(F)(F)F)c3ncc(-c4ccc(C(=O)NC5CC5)c(C)c4)n3n2)c(F)c1F [BAY-1217389]
Population Apoptotic (%) [3]: 40% and 58%
Population Fragmented Nuclei (%) [3]: 9% and 11%
Population Healthy Nuclei (%) [3]: 83% and 73%
Population Hoechst High Intensity Objects (%) [3]: 4%
Population Membrane Permeable-Phenotype (%) [3]: 66% and 23%
Population Mitotic Cells (%) [3]: 60% and 41%
Population Normal (%) [3]: 95%
Population Pyknosed Nuclei (%) [3]: 7% and 15%
Population Tubulin-Different-Phenotype (%) [3]: 97% and 100%
Total Cell Count [3]: 148 and 164
Population Apoptotic (%) [4]: 60% and 55%
Population Fragmented Nuclei (%) [4]: 19%
Population Healthy Nuclei (%) [4]: 85% and 59%
Population Hoechst High Intensity Objects (%) [4]: 17% and 11%
Population Membrane Permeable-Phenotype (%) [4]: 53% and 63%
Population Mitotic Cells (%) [4]: 40% and 45%
Population Normal (%) [4]: 82% and 88%
Population Tubulin-Different-Phenotype (%) [4]: 88%
Total Cell Count [4]: 114 and 108
Population Apoptotic (%) [7]: 52% and 69%
Population Fragmented Nuclei (%) [7]: 10% and 14%
Population Healthy Nuclei (%) [7]: 77% and 65%
Population Hoechst High Intensity Objects (%) [7]: 5% and 2%
Population Membrane Permeable-Phenotype (%) [7]: 38% and 41%
Population Mitochondria Different-Phenotype (%) [7]: 44% and 83%
Population Mitotic Cells (%) [7]: 47% and 30%
Population Normal (%) [7]: 94% and 97%
Population Pyknosed Nuclei (%) [7]: 11% and 20%
Population Tubulin-Different-Phenotype (%) [7]: 92% and 99%
Total Cell Count [7]: 154 and 167
Population Apoptotic (%) [8]: 50% and 60%
Population Fragmented Nuclei (%) [8]: 13%
Population Healthy Nuclei (%) [8]: 75% and 54%
Population Hoechst High Intensity Objects (%) [8]: 10% and 13%
Population Membrane Permeable-Phenotype (%) [8]: 39% and 78%
Population Mitochondria Different-Phenotype (%) [8]: 59% and 95%
Population Mitotic Cells (%) [8]: 50% and 39%
Population Normal (%) [8]: 89% and 86%
Population Pyknosed Nuclei (%) [8]: 14% and 32%
Population Tubulin-Different-Phenotype (%) [8]: 87% and 100%
Total Cell Count [8]: 110 and 101
